How the values were obtained:
[1] = target: Epidermal growth factor receptor (Homo sapiens, UniProt P00533); assay: Inhibition of EGFR (unknown origin) using poly (Glu, Tyr) 4:1 as substrate after 30 mins by HTRF assay
Outline: (§1)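 HTRF kinase assay on plates precoated with 20 µg/mL poly(Glu,Tyr) 4:1. ATP (10 mM solution) in 50 mM HEPES pH 7.0 buffer with DTT, MgCl₂, MnCl₂ and 0.1% NaN₃. Compound in 1% DMSO; reaction started with purified kinase and run 30 min at 25 °C. Stopped with Streptavidin-XL665 plus TK antibody cryptate and read at 320/615. Inhibition relative to enzyme and no-enzyme controls; IC50 from the inhibition curves.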

A549 = assay: Cytotoxicity against c-Met-dependent human A549 cells assessed as growth inhibition after 72 hrs by MTT assay; settings: A549, 72 h
[2] = Cytotoxicity against c-Met-dependent human U87MG cells assessed as growth inhibition after 72 hrs by MTT assay; format: functional, cell-based, U-87MG ATCC; settings: U-87 MG
Outline: (§2)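 Cells grown in MEM with 10% FBS. About 4×10³ cells/well were seeded and incubated 24 h at 37 °C, 5% CO₂, then exposed to compound for 72 h. MTT was added (terminal 5 µg/mL) for 4 h at 37 °C, and formazan was dissolved in DMSO. IC50 is the mean of three determinations.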

[3] = target: Vascular endothelial growth factor receptor 2 (Homo sapiens, UniProt P35968); assay: Inhibition of VEGFR-2 (unknown origin) using poly (Glu, Tyr) 4:1 as substrate after 30 mins by HTRF assay; outline: as §1
[4] = target: Platelet-derived growth factor receptor alpha (Homo sapiens, UniProt P16234); assay: Inhibition of PDGFRalpha (unknown origin) using poly (Glu, Tyr) 4:1 as substrate after 30 mins by HTRF assay; outline: as §1
[5] = target: Hepatocyte growth factor receptor (Homo sapiens, UniProt P08581); assay: Inhibition of c-Met (unknown origin) using poly (Glu, Tyr) 4:1 as substrate after 30 mins by HTRF assay
[6] = target: T1, Receptor-type tyrosine-protein kinase FLT3 (Homo sapiens, UniProt P36888); assay: Inhibition of Flt-3 (unknown origin) using poly (Glu, Tyr) 4:1 as substrate after 30 mins by HTRF assay; outline: as §1
T1 sequence (P36888 whole entry): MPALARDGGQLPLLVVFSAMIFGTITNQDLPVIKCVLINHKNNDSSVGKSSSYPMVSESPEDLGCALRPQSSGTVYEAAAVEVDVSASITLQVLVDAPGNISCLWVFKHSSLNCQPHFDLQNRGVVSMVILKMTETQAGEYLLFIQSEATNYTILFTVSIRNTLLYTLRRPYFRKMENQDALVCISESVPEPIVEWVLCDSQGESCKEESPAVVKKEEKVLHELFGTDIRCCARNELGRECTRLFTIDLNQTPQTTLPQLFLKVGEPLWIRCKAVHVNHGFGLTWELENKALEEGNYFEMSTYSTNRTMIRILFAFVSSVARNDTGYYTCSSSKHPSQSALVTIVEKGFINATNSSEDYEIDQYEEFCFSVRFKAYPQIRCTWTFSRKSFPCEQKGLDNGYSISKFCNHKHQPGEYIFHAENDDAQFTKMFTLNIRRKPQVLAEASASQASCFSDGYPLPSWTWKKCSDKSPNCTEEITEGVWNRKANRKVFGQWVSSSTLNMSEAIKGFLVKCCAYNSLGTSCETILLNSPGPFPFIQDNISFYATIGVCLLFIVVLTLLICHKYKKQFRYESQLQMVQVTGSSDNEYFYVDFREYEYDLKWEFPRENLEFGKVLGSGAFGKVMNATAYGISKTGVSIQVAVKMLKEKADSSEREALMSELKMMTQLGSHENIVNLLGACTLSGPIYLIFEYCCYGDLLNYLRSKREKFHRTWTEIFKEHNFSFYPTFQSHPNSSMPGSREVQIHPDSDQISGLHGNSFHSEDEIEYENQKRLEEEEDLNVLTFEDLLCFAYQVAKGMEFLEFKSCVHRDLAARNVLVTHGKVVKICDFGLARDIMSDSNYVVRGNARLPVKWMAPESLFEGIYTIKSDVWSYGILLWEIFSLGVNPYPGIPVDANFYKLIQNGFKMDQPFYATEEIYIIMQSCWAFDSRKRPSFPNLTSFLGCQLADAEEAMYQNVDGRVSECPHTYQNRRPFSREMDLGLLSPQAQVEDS

SMMC-7721 = assay: Cytotoxicity against c-Met-dependent human SMMC7721 cells assessed as growth inhibition after 72 hrs by MTT assay; format: functional, cell-based; settings: SMMC-7721, 72 h; outline: as §2
[7] = target: Mast/stem cell growth factor receptor Kit (Homo sapiens, UniProt P10721); assay: Inhibition of c-Kit (unknown origin) using poly (Glu, Tyr) 4:1 as substrate after 30 mins by HTRF assay; outline: as §1
[8] = Cytotoxicity against c-Met-independent human H460 cells assessed as growth inhibition after 72 hrs by MTT assay; settings: NCI-H460, 72 h
MKN-45 = assay: Cytotoxicity against c-Met-dependent human MKN45 cells assessed as growth inhibition after 72 hrs by MTT assay; settings: MKN-45, 72 h
HT-29 = assay: Cytotoxicity against c-Met-dependent human HT-29 cells assessed as growth inhibition after 72 hrs by MTT assay; settings: HT-29, 72 h

IC50 [1]: > 10000 nM
IC50 [3]: 15.4 nM
IC50 [4]: 27.3 nM
IC50 [5]: 0.59 nM
IC50 [6]: 8.5 nM
IC50 [7]: 3.9 nM
Compound: COc1cc2c(Oc3ccc(NC(=O)c4nn(-c5ccccc5C(F)(F)F)c5ccccc5c4=O)cc3F)ccnc2cc1OCCCN1CCCC1
IC50 (A549): 35 nM
IC50 [2]: 350 nM
IC50 (SMMC-7721): 250 nM
IC50 [8]: 55 nM
IC50 (MKN-45): 22 nM
IC50 (HT-29): 110 nM
